Redox H2O2 prof: compounds producing H2O2 with reducing agent – biochemical, NIH compound library profiling, artefact control for MLSCN library redox annotation, primary screen; DTT-dependent redox cycling H2O2, phenol red/HRP absorbance; 100% = 100 µM peroxide control, 0% = buffer; activation, % at 10 µM; actives 0.03% (n = 200,000);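 active = activation of at least 50% relative to the plate's high and low controls in the primary single-dose screen; inactive = activation below 50%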;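 note: compound incubated with DTT at 0.8 mM final as the reducing agent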
Autophagy HCS: alters autophagy in cells. calls only at 10 µM (by protocol). actives 0.98% (n = 190,000). AID 463193. MEF GFP-LC3 puncta imaging; test concentration mostly 10 µM;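 active = percentage of spot-positive cells more than 3 SD above its plate mean, without a fluorescence outlier flag or 80% toxicity; inconclusive = no clear call, values can overlap the other calls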;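 note: spot-positive cell cutoff set from DMSO-treated cells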
Dynein cargo inh: blocks dynein driven cargo transport along microtubules; 3617.4 mouse cells, GR-EGFP nuclear translocation imaging; test concentration mostly 20 µM; stimulated with dexamethasone, 1 µM; stronger effect = lower value; z-score, hits read low; actives 0.47% (n = 220,000);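 active = plate z-score of nuclear minus cytoplasmic receptor signal below a set negative limit, without overly bright fluorescence or cell loss, cut at about -3.5 in these data, passing the limit was not always enough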;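 note: z-score of nuclear minus cytoplasmic ring GR-EGFP intensity difference per well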
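Buffer or medium – tet-free medium with charcoal-stripped serum · Signal – automated 10x imaging of fixed Hoechst-stained cells · Also added – dexamethasone agonist, 1.0 µM final, for 30 min · Incubation – induction 48 h, compound 1 h, agonist 30 min · Read-out – GR-EGFP nuclear translocation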
Cl transport mod: modulators of human KCC2 chloride dependent transport | Q9H2X9 | KCC2 cells, thallium flux FluoZin-2 fluorescence | B-score of Tl+ flux slope (higher = more flux/activation; lower = inhibition) at 10 µM | actives 2.2% (n = 190,000) | AID 1456;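 active = thallium flux slope and its plate-corrected score both differing from the plate sample mean at a set confidence after two filtering rounds, in either direction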;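 note: slope of fluorescence scaled to starting intensity during 10 to 20 s after thallium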
Target sequence (Q9H2X9 whole entry, looked up): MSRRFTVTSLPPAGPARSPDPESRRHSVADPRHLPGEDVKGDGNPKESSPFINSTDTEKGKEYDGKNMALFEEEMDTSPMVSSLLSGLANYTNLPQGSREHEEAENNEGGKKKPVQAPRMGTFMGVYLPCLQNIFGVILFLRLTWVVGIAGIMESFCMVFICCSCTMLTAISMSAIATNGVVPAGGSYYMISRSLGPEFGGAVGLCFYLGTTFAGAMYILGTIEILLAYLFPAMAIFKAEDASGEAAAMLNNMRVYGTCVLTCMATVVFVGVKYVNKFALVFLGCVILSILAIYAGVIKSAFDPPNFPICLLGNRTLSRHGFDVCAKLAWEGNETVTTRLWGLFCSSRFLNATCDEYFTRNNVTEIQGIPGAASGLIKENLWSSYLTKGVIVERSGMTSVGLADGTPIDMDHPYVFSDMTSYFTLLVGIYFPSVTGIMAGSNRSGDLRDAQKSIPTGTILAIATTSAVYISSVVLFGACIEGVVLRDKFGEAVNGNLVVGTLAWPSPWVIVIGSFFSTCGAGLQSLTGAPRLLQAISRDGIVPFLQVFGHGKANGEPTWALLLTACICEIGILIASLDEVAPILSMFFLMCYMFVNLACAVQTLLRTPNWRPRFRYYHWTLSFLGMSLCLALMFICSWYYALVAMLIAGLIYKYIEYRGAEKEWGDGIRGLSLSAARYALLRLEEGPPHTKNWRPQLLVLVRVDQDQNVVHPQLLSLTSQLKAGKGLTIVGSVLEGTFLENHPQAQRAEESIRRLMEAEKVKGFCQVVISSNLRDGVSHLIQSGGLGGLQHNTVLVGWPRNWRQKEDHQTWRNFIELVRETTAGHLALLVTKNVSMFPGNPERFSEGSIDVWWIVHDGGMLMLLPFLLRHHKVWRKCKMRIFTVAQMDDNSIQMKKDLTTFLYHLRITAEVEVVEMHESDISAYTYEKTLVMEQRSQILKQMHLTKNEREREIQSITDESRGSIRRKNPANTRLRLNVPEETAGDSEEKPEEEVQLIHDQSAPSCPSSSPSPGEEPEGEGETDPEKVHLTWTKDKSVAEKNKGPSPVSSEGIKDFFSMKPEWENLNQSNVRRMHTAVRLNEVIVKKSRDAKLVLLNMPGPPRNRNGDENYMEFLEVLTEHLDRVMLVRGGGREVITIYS
ROMK mod: modulators of human ROMK potassium channel. P48048. Tet-inducible ROMK, thallium flux fluorescence; actives lie on both sides. B-score at 10 µM. actives 2% (n = 130,000). AID 1918;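 active = signal ratio slope over the read window, or its plate-corrected B-score, at least 3 SD from the plate mean, either direction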;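 note: B-score of the F/F0 ratio slope over 7 to 12 s after thallium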
KCC2 sec1: KCC2 (human) modulation, secondary assay. HEK293-KCC2, thallium flux, FluoZin2 fluorescence; stronger effect = higher value. shares compounds with Cl transport mod. actives 15% (n = 3,700). normalised thallium flux (F/F0 slope) at 10 µM;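 active = thallium flux slope above the same plate's solvent-only control mean plus 3 SD; inconclusive = the two replicate wells disagree; inactive = no significant difference from solvent-only control wells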
KCC2 bumet counter: thallium flux despite bumetanide block in KCC2 cells, secondary assay 3; actives 49% (n = 3,700); shares compounds with Cl transport mod; normalized thallium flux at 10 µM; AID 1714; HEK293-KCC2 + bumetanide/ouabain, thallium flux FluoZin2; stronger effect = higher value;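 active = thallium entry rate above the same plate's blocked-transporter control wells by more than 3 SD; inconclusive = the two repeat wells disagree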;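 note: raw slope of fluorescence over initial fluorescence between 10 and 20 s after thallium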
KCC2 secondary2: confirmation of human KCC2 transport modulators; normalized thallium flux at 10 µM; HEK293-KCC2, thallium flux FluoZin2 fluorescence; actives lie on both sides; F/F0 rise rate, 10–20 s post-thallium; actives 23% (n = 3,700); AID 1715; shares compounds with Cl transport mod;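 active = thallium flux slope more than 3 SD above or below the plate's solvent-only control mean, mostly below; inconclusive = the two repeat wells disagreed; inactive = no significant shift from solvent-only controls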;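 note: raw slope with 0.1% DMSO as baseline and bumetanide as block control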
HEK293 Tl flux: counter-screen for KCC2 modulators: effect in parental HEK293 cells; shares compounds with Cl transport mod; thallium flux FluoZin2, ouabain; baseline-ratio fluorescence slope, 10–20 s after thallium; thallium flux rate (normalised fluorescence) at 10 µM; actives 46% (n = 3,700); AID 1716;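 active = thallium flux rate significantly above the same plate's solvent-only control wells, beyond their mean plus 3 SD; inconclusive = the two replicate wells gave conflicting results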
KCC2 ouabain: KCC2 (human) modulation, ouabain retest; shares compounds with Cl transport mod; raw Tl+ flux slope (below DMSO = inhibition, above = activation) at 10 µM; actives 48% (n = 3,700); HEK293-KCC2, thallium flux FluoZin2 fluorescence; bidirectional: low = inhibitor, high = activator; AID 1717;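 active = thallium flux slope beyond 3 SD from same-plate DMSO control mean in most replicates, usually higher, sometimes lower; inconclusive = repeat tests gave conflicting results; inactive = no significant difference from controls in most replicates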;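 note: slope of initial-normalized fluorescence between seconds 10 and 20 after thallium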
HEK counter2: acts in parental HEK cells, second KCC2 counter-screen. shares compounds with Cl transport mod. HEK293 parental, thallium flux FluoZin-2 fluorescence slope. thallium flux slope at 10 µM. actives 33% (n = 3,700). AID 1718;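 active = thallium flux slope above the same plate's solvent-control mean plus 3 SD in both duplicate wells; inconclusive = duplicate wells that disagreed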;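 note: run without ouabain in cells lacking the KCC2 cotransporter; slope of fluorescence scaled to its starting value between 10 and 20 s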
Numbers without * were called inactive; i = inactive; ? = inconclusive; . = no result given. Rows were chosen to be rich in hits. Some 4.1% of all compounds tested hit in one or more screens of this group.

SMILES	Redox H2O2 prof	Autophagy HCS	Dynein cargo inh	Cl transport mod	ROMK mod	KCC2 sec1	KCC2 bumet counter	KCC2 secondary2	HEK293 Tl flux	KCC2 ouabain	HEK counter2
COc1ccc2oc(=O)c(C(=O)Nc3ccccc3O)cc2c1	.	.	0.779	0.536	-0.0748	.	.	.	.	.	.
CCCCOC(=O)Cn1c(=N)n(CCC)c2ccccc21	0.5	.	0.476	0.697	.	.	.	.	.	.	.
Cc1ccc(NC2=C(N3CCOCC3)C(=O)c3ccccc3C2=O)cc1	1.6	i	2.03	.	.	0.00551	0.005	0.0259*	0.00805	?	0.0111
Cc1ccccc1Cn1c(=N)n(CC(O)c2ccco2)c2ccccc21 (stereo unspecified)	1.9	i	-0.563	.	.	.	.	.	.	.	.
S=c1[nH]nc(-c2ccc(Cl)cc2)n1/N=C/C=C/c1ccco1	.	.	-0.89	29.6*	-0.234	0.0161*	0.106*	0.0387	0.0358*	0.0377*	0.0153*
COc1cc(OC)cc(C(=O)NC(=S)Nc2nnn(C)n2)c1	.	.	-0.789	0.78	.	.	.	.	.	.	.
Cc1ccc(/C=C2/Sc3ccccc3N(CC(=O)NCCCOC(C)C)C2=O)cc1	-0.4	i	1.17	-3.34*	-0.659	0.00991	0.00636	?	0.00658	0.0141*	0.0105
O=C(O)c1ccc(C[n+]2c(-c3ccccc3)csc2Nc2ccccc2)cc1	0.0	i	-0.93	-3.61*	-0.27	0.00878	?	0.0314	0.00728	0.0155*	0.0103
CCOC(=O)c1cn(CC)c2cc(N3CCSCC3)c(F)cc2c1=O	-0.2	i	-0.536	8.04*	-0.658	0.00647	0.00405	0.0319	0.00747	0.0187	0.00998
O=[N+]([O-])c1ccc(O)c(C(C#Cc2ccccc2)N2CCOCC2)c1 (stereo unspecified)	.	.	-1.07	1.28	.	.	.	.	.	.	.
COc1ccc(Nc2nc(-c3cccc([N+](=O)[O-])c3)nc3ccccc23)c(OC)c1	2.0	i	0.0529	0.0431	.	.	.	.	.	.	.
Cc1ccc(C(=O)Nc2nnc(-c3ccco3)o2)cc1	0.7	i	0.0591	3.89	.	.	.	.	.	.	.
O=C(O)CCSc1ncnc2sc(-c3ccccc3)cc12	.	.	-0.766	51.2*	.	?	0.0556*	0.0429*	0.0558*	0.055*	0.033*
CCCN1CCC(NC(=S)Nc2ccc(S(N)(=O)=O)cc2)CC1	0.6	i	0.0141	0.197	0.00414	.	.	.	.	.	.
CCN(/C=N/S(=O)(=O)c1ccc(Cl)cc1)CC	-1.3	i	-0.262	.	.	.	.	.	.	.	.
COc1ccc(Cl)cc1N(CC(=O)N(C)C)S(=O)(=O)c1ccc(C)c([N+](=O)[O-])c1	-0.2	i	-0.533	-0.155	0.578	.	.	.	.	.	.
Cc1ccc(-c2ccnc(=S)[nH]2)cc1	-3.6	i	-0.0197	.	0.293	0.0234*	0.0318*	0.0413*	0.0327*	0.0344*	0.035*
CCN(CC)c1ccc2cc(C(=O)Nc3ccccn3)c(=O)oc2c1	-2.0	i	3.12	i	.	0.00312*	?	0.0156*	0.00366*	0.00541*	0.00648*
CCC(=O)NNC(=O)c1cc(COc2cc(Cl)cc(Cl)c2)on1	.	.	0.726	8.62*	0.597	0.00681	0.0176*	0.031	0.0175*	?	0.0141*
COc1ccc(S(=O)(=O)N(NC2=NS(=O)(=O)c3ccccc32)C(=O)C(C)C)cc1	0.0	i	-1.15	-0.243	0.753	.	.	.	.	.	.
S=c1[nH]nc(-c2ccc(Cl)cc2)n1/N=C/c1ccco1	.	.	-0.541	21.1*	.	0.00703	0.029*	?	0.0221*	0.0325*	0.0203*
CC(C)CCN1CCN(CC#Cc2ccccc2)CC1CCO (stereo unspecified)	-1.0	i	0.196	0.079	0.44	.	.	.	.	.	.
COc1ccc(N=Nc2ccc(O)c3ncccc23)cc1	.	.	2.27	32*	.	0.0188	0.0344*	0.0319	0.02*	0.0269*	0.0189*
Cc1c(CCOC(=O)c2ccccc2)sc[n+]1Cc1ccccc1	-0.3	i	2.28	1.28	-0.113	.	.	.	.	.	.
CCOc1ccccc1NC(=O)C(=O)/C=C(\O)c1cc(OC)ccc1OC	2.2	i	-0.234	5.81*	-0.0177	0.00604	0.0257*	0.0358	0.0218*	0.0289*	0.0144*
SMILES	Redox H2O2 prof	Autophagy HCS	Dynein cargo inh	Cl transport mod	ROMK mod	KCC2 sec1	KCC2 bumet counter	KCC2 secondary2	HEK293 Tl flux	KCC2 ouabain	HEK counter2
COc1ccc(/C(C)=N/NC(=S)NCCc2ccccc2)cc1	-1.6	i	0.836	7.73*	-0.64	0.0105	0.0162*	0.0304	0.021*	?	?
Cc1nn(-c2ccccc2)c(C)c1/C=N/NC(=O)c1cc(C2CC2)[nH]n1	-1.1	i	-0.565	.	.	0.0075	0.00465	0.0263	0.00711	0.0147*	0.00881
Cc1ccc(SCc2cc(=O)n(C)[nH]2)cc1	-1.9	i	-1.69	-0.0505	0.139	.	.	.	.	.	.
Cn1c(N)c(C(=O)COC(=O)CC2CC3CCC2C3)c(=O)n(C)c1=O (stereo unspecified)	0.6	i	-0.283	0.205	-0.00947	.	.	.	.	.	.
CC1Cc2ccccc2N1C(=O)c1ccc(N2CCCC2)c([N+](=O)[O-])c1 (stereo unspecified)	-0.1	i	-0.674	-6.53*	.	0.00681	0.00467	0.0197*	0.00712	0.0126*	0.0104
O=C(NNC(=O)c1cc(-c2ccccc2)nn1-c1ccccc1)c1ccccc1	0.1	i	-0.817	29.5*	0.0725	0.00592	0.104*	0.0667*	0.0665*	0.0761*	0.063*
O=C(Nc1ccc2c(c1)CCC2)c1ccc(F)c(S(=O)(=O)N2CCOCC2)c1	0.3	i	-0.0302	-1.2	-1.87	.	.	.	.	.	.
CC(NC(=O)CN(c1cccc(C(F)(F)F)c1)S(=O)(=O)c1ccc(Cl)c([N+](=O)[O-])c1)c1ccccc1 (stereo unspecified)	0.6	i	-1.55	1.48	-0.562	.	.	.	.	.	.
Cc1sc2nc(CN3CCCCC3)nc(N3CCN(C(=O)c4ccco4)CC3)c2c1C	-0.7	i	-0.132	-2.47	1.6	.	.	.	.	.	.
